PDI inh = inhibitors of human protein disulfide isomerase; P07237; PDI insulin aggregation turbidity, A650, 90 min; inhibition, % at 10 µM; 0.052% of 350,000 active; AID 588391;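 active = mean inhibition across replicates of 30% or more, whatever share of single replicates reach that level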
GSIS activator = primary screen for activators of insulin secretion dependent on glucose, INS-1E cells, GLuc reporter luminescence; INS-1E GLuc reporter insulin secretion, 2-3 h; activation, % at 16.6 µM; 0.61% of 370,000 active; AID 743287;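 active = lowest replicate activation of at least 40%, so every replicate reaches that level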;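 also: 0% = median of neutral control wells and 100% = median of IBMX positive control wells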
FN deposit inh = fibronectin deposition inhibition; 0.086% of 350,000 active; inhibition, % at 12.6 µM; AID 743247; AH1F fibroblasts, Alexa488-fibronectin deposition fluorescence, overnight;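 active = mean inhibition across replicates of 30% or more, regardless of how many single replicates reach that level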;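 also: positive control wells lacked labelled fibronectin entirely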
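Schedule: 1 h cell adhesion before compound, then overnight fibronectin incubation; test system: AH1F fibroblast monolayer depositing Alexa488-labelled fibronectin into matrix; quantity: 10000 AH1F cells per well; probe or stimulus: fluorescent fibronectin at 24 nM final; signal: fluorescence, ex 485 nm, em 525 nm; evaluation: percent inhibition as loss of matrix-bound fibronectin fluorescence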
ERp5 inh = blocks human ERp5 reductase activity on insulin. Q15084. AID 651711. 0.05% of 350,000 active. inhibition, % at 9.99 µM. ERp5 insulin aggregation, absorbance 650 nm, 90 min;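 active = mean replicate inhibition above about 25%, with every replicate also reaching it, limit read from the data, passing the limit was not always enough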
Target sequence (Q15084 whole entry, looked up): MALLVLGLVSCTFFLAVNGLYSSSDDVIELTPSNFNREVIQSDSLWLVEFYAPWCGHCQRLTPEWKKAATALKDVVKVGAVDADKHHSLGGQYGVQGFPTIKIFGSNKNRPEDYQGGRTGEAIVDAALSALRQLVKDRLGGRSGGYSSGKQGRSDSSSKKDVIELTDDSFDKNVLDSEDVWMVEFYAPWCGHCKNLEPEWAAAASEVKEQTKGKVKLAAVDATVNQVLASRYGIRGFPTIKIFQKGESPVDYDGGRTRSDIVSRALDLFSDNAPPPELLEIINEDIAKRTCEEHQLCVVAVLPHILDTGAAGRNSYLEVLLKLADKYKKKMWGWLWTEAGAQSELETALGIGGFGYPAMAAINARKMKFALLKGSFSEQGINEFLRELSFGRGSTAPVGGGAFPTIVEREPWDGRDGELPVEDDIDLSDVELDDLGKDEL
HIV Env fusion = inhibitors of HIV Env-mediated cell fusion; AID 651610; inhibition, % at 12.3 µM; 1.1% of 360,000 active; HeLa-JRFL Env/CEM21 cell fusion, luciferase;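 active = mean replicate inhibition score of at least 50 and every replicate individually at or above 50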;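 also: 0% = plate neutral controls and 100% = maraviroc near 300 nM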
An asterisk follows results filed as active; [ ] = remark or other dose. Only some compounds are listed: those with a hit (about 1.4% of all), similar ones and a draw of the others.

What do the screens show for `C[C@H]1CN([C@@H](C)CO)C(=O)Cc2cc(NC(=O)C3CCCCC3)ccc2O[C@H]1CN(C)S(=O)(=O)c1ccc(Cl)cc1`?
GSIS activator: -10.9; ERp5 inh: 2.7; HIV Env fusion: 73.6*[16.7 µM]

Results for COc1ccccc1-c1cnc2c(c1)C(=O)N([C@@H](C)CO)C[C@@H](C)[C@@H](CN(C)C(C)=O)O2 ?
PDI inh: -6.5; GSIS activator: -2.5; FN deposit inh: -3.7; ERp5 inh: 3.3; HIV Env fusion: 6.4[16.7 µM]

Results for C[C@H](CO)N1C[C@H](C)[C@H](CN(C)C(=O)CCC(F)(F)F)OCCCC[C@H](C)Oc2ccc(NS(=O)(=O)c3ccc(Cl)cc3)cc2C1=O ?
GSIS activator: -14.5; FN deposit inh: 0.9; ERp5 inh: 80.9*; HIV Env fusion: -6.3[16.7 µM]

Results for COc1ccc(S(=O)(=O)Nc2ccccc2C(=O)Nc2nc(-c3ccc(F)cc3)cs2)cc1OC ?
PDI inh: -3.2; GSIS activator: -35.3; FN deposit inh: -8.3; HIV Env fusion: 65.8*

How did Cc1nn(C)cc1NC(=O)C[C@H]1CC[C@@H]2[C@H](COc3ccc(NC(=O)C4CCC4)cc3C(=O)N2C)O1 do in these assays?
GSIS activator: 11.9; FN deposit inh: -9.8; ERp5 inh: 3.0; HIV Env fusion: -4.1[16.7 µM]

How did COc1ccc(-c2ccc(=O)n(CC(=O)Nc3ccc(C(=O)NC4CC4)cc3)n2)cc1OC do in these assays?
PDI inh: 3.7

What do the screens show for `COc1ccc(CNC(=O)c2cccnc2Sc2ccc(C)c(C)c2)cc1`?
PDI inh: 5.7; GSIS activator: -9.6; FN deposit inh: -12.6; HIV Env fusion: 21.1

What do the screens show for `O=C1CCC(c2ccccc2)c2ccccc21` (stereo not given)?
PDI inh: 0.2; GSIS activator: -0.5; FN deposit inh: -7.6; ERp5 inh: -1.0; HIV Env fusion: -3.1

Results for CC1(C)CC(N2CCN(c3ccccc3)CC2)=CC(=[N+]2CCCC2)C1 ?
PDI inh: 2.3; GSIS activator: -51.8; FN deposit inh: 14.8; HIV Env fusion: 81.0*

What do the screens show for `CC(C)NC(=O)Nc1ccc2c(c1)C(=O)N([C@H](C)CO)C[C@@H](C)[C@H](CN(C)Cc1ccncc1)OCCCC[C@H](C)O2`?
GSIS activator: 8.4; HIV Env fusion: 5.7[16.7 µM]

What do the screens show for `CCCN1C[C@H](C)[C@@H](OC)CN(C)C(=O)c2ccc(NC(=O)Nc3c(C)noc3C)cc2OC[C@@H]1C`?
GSIS activator: -5.3; FN deposit inh: 4.7; ERp5 inh: -1.9; HIV Env fusion: -26.2[16.7 µM]

What do the screens show for `Cc1cccn2cc(CCNS(=O)(=O)c3cccs3)nc12`?
PDI inh: -0.2; GSIS activator: 42.2*; FN deposit inh: -5.0; ERp5 inh: -13.1; HIV Env fusion: -2.6

What do the screens show for `CCOc1ccc(CCNS(=O)(=O)c2c(C)nc3scc(C)n3c2=O)cc1OCC`?
PDI inh: 2.8; GSIS activator: 52.3*; FN deposit inh: 2.4; ERp5 inh: 2.0; HIV Env fusion: -0.8

What do the screens show for `C[C@@H]1CN([C@@H](C)CO)C(=O)c2cccc(NC(=O)c3ccncc3)c2O[C@H]1CN(C)CC1CCCCC1`?
GSIS activator: -10.7; FN deposit inh: 18.3; ERp5 inh: -1.2; HIV Env fusion: 99.4*[16.7 µM]

How did O=C(CN1C(=O)c2ccccc2S1(=O)=O)c1ccc(F)cc1 do in these assays?
PDI inh: 0.6; GSIS activator: -3.8; FN deposit inh: -4.0; ERp5 inh: 7.5; HIV Env fusion: inconclusive

What do the screens show for `O=C(C[C@@H]1C[C@H]2c3cc(NS(=O)(=O)c4ccccc4)ccc3O[C@H]2[C@H](CO)O1)NC1CCCCC1`?
GSIS activator: -29.2; FN deposit inh: -3.8; ERp5 inh: 35.0*; HIV Env fusion: 0.2[16.7 µM]

How did C[C@H](CO)N1C[C@H](C)[C@@H](CN(C)S(=O)(=O)c2ccccc2)Oc2ncc(C#CC3CCCCC3)cc2C1=O do in these assays?
GSIS activator: -17.2; ERp5 inh: -10.8; HIV Env fusion: 8.6[16.7 µM]

How did CC(=O)c1ccc([C@H]2C[C@@]34CN(C(=O)OC(C)(C)C)S(=O)(=O)[C@H]3C[C@H]2O4)cc1 do in these assays?
PDI inh: -4.2; GSIS activator: -8.7; FN deposit inh: 1.1; ERp5 inh: 8.7; HIV Env fusion: 67.7*

What do the screens show for `COc1ccc(S(=O)(=O)N(C)C[C@@H]2Oc3ccc(NC(=O)Nc4ccc5c(c4)OCO5)cc3C(=O)N([C@H](C)CO)C[C@@H]2C)cc1`?
GSIS activator: -2.2; FN deposit inh: 0.6; HIV Env fusion: 75.5*[16.7 µM]

High-throughput results: PubChem, Broad Institute
